Only a selection was taken, and hits are over-represented in it overall.
XBP1 UPR activ: activators of adaptive XBP1 UPR arm, primary screen, cell-based, CHO-XBP1 luciferase reporter, luminescence, uHTS | IRE1-XBP1 UPR activation; percent of tunicamycin response, DMSO as zero | activation, % at 20 µM | 330,000 compounds, 0.33% hits;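 active = versus positive control, 20 µM dose yields 30% or more activation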
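Material – CHO cell line with stable XBP1 luciferase reporter · Buffer or medium – F12 plus 10% FBS · Compound – single point, 20 µM final compound, 1% DMSO · Schedule – 16-18 h cell attachment at 37 °C, then 6 h compound exposure · Signal – Steady-Glo luminescence read · Benchmarks – high control tunicamycin 10 µg/mL final, low control DMSO vehicle only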
L major viab: Leishmania major promastigote growth inhibition, primary screen; Leishmania major promastigotes, resazurin fluorescence viability; inhibition, % at 10 µM; 200,000 compounds, 9% hits; AID 1063, 2008; in the data active = inhibition above about 50%;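 also: promastigotes grown with compound for 44 hours at 28 °C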
T cruzi repl: inhibitors of intracellular T. cruzi growth, primary screen, luminescence, NIH3T3 host cells | inhibition, % (no concentration beside the values) | 300,000 compounds, 1.4% hits | T. cruzi beta-gal in NIH3T3, 90 h | AID 1885, 2009;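 active = mean inhibition across valid replicates above about 55%, limit read from the data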;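 also: signal also drops with host cell toxicity which is not excluded here; higher percent means less beta-gal luminescence so fewer parasites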
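System: Mouse NIH/3T3 fibroblasts infected with β-gal-expressing T. cruzi Tulahuen C4 | Quantity: NIH/3T3 cells, 5,000 per well | Reagent: 5000 reporter trypomastigotes per well | Dosing: Compound pinned at 50 nL/well, DMSO | Schedule: 3 h host attachment, then at least 90 h co-culture | Detection: GalScreen luminescence, 60 min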
CHOP UPR activ: activators of apoptotic CHOP UPR arm, primary screen, cell-based, CHO-CHOP luciferase reporter, luminescence, uHTS; activation, % at 10 µM; UPR activation; percent of tunicamycin response over DMSO baseline; 330,000 compounds, 0.34% hits; AID 449763, 2010;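 active = at 10 µM dose, activation of 40% or more, normalized to positive control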
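Test system: CHO CHOP reporter cells. Input: 500 CHO-CHOP cells per well. Medium: F12 with 10% FBS. Technique: luciferase luminescence. Measure: percent activation relative to tunicamycin control. Dosing: 10 µM compound, 0.5% DMSO. Timing: 16-18 h cell attachment, then 6 h compound exposure, 37 °C.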
Dynein cargo inh: inhibitors of GR-EGFP nuclear translocation, primary screen, dynein cargo transport inhibitor project, imaging, high-content, 3617.4 mouse cells; 220,000 compounds, 0.47% hits; test concentration mostly 20 µM; stimulated with dexamethasone, 1 µM; active compounds read low; z-score, hits read low;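 active = plate z-score of nuclear minus cytoplasmic receptor signal below a set negative limit, without overly bright fluorescence or cell loss, cut at about -3.5 in these data, passing the limit was not always enough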;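 also: z-score of nuclear minus cytoplasmic ring GR-EGFP intensity difference per well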
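medium = tetracycline-free induction medium containing charcoal-stripped FBS | also added = 1.0 µM final dexamethasone stimulus | schedule = 48 h induction, 1 h compound, 30 min dex at 37 °C | technique = fixed, Hoechst-stained cells imaged at 10x for EGFP | measure = GR-EGFP nuclear translocation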
CHOP inh: inhibitors of CHOP promoter induction, primary screen, cell-based, unfolded protein response, luciferase reporter; inhibition, % at 10 µM; 220,000 compounds, 3.8% hits; CHO-K1 CHOP-promoter luciferase, tunicamycin-induced, 15-18 h;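 active = compounds that reduced the stress-induced luciferase reporter signal by more than about 70% of percent inhibition, limit read from the data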
A number is an active result; 0 = inactive; ? = inconclusive; - = no result given.

SMILES | XBP1 UPR activ | L major viab | T cruzi repl | CHOP UPR activ | Dynein cargo inh | CHOP inh
O=S(=O)(c1ccccc1Cl)N1CCCC1c1nc(-c2ccccc2Cl)no1 (stereo unspecified) | 0 | 88.6 | 0 | 0 | 0 | 0
CC(=O)Nc1cccc(NC(=O)CSc2nccn2Cc2ccccc2)c1 | 0 | - | 0 | 0 | - | -
CC(C(=O)N1CCN(c2ccccc2)CC1)c1ccc([N+](=O)[O-])cc1 (stereo unspecified) | 0 | - | 0 | 0 | - | -
O=C(O)CCCCCC[C@H]1C(=O)NC(=O)N1CC[C@@H](O)C1CCCCC1 | - | - | - | - | - | 0
CC(C)CCN1CCN(Cc2ccsc2)CC1CCO (stereo unspecified) | 0 | 0 | 0 | 0 | 0 | 0
Cc1cc(C)cc(NC(=O)CSc2nc3c(oc4ccccc43)c(=O)n2-c2ccccc2)c1 | 0 | 61 | 55 | 0 | 0 | 0
CCCC(=O)Nc1cccc(S(=O)(=O)N(C)c2ccccc2)c1 | 0 | 67 | 0 | 0 | 0 | 0
c1cncc(CNc2ccc3c(c2)OCO3)c1 | 0 | 52.1 | 0 | 0 | 0 | 0
Cc1c(C)n(CCCN(C)C)c2ncnc(Nc3ccccc3)c12 | 0 | - | ? | 0 | - | -
COc1ccc(C(=O)Oc2ccc(N(C)S(=O)(=O)c3ccccc3)cc2)cc1[N+](=O)[O-] | 0 | - | 0 | 0 | - | -
Clc1ccc(-n2ncc3c(N4CCCC4)ncnc32)cc1 | 0 | 0 | 0 | 0 | 0 | 78
O=C(NCc1ccco1)/C(=C/c1ccc(C(F)(F)F)cc1)c1nc2ccccc2[nH]1 | 0 | 84 | 0 | 0 | 0 | 89
O=C(N/N=C/c1ccccn1)c1ccc(Br)cc1 | 0 | 96.7 | 0 | 0 | 0 | 0
CSc1ccc2c(c1)N(CCC1CCCCN1C)c1ccccc1S2 (stereo unspecified) | 0 | 99.2 | 0 | 0 | 0 | 0
O=C(c1cccc(NS(=O)(=O)c2ccc(F)c(F)c2)c1)N1CCN(Cc2ccccc2)CC1 | 0 | 58.9 | 0 | 0 | 0 | 0
NC(=O)CC(NC(=O)Cc1ccc(Br)cc1)c1ccc(N2CCCCCCC2)c([N+](=O)[O-])c1 (stereo unspecified) | 0 | - | 0 | 0 | - | -
O=[N+]([O-])c1cccnc1N1CCC(c2cc(-c3ccc(Cl)cc3)n[nH]2)CC1 | 0 | 0 | 0 | 0 | 0 | 100
Nc1nc(-c2ccc(Oc3ccccc3)cc2)c(CC(=O)O)s1 | 0 | - | 0 | 0 | - | -
Clc1ccc(OCCSc2nnnn2C2CCCCC2)cc1 | 0 | 0 | 0 | 0 | 0 | 0
Cc1ccc(S(=O)(=O)Nc2cccc(C(=O)NC3CCN(Cc4ccccc4)CC3)c2)cc1F | 0 | - | 56.3 | 0 | - | -
CCOc1ccc2cc(C#N)c(SCC(=O)N3CCOCC3)nc2c1 | 0 | 0 | 0 | 0 | 0 | 0
COc1cc(C(=O)NCC(c2ccco2)N2CCOCC2)cc(OC)c1OC (stereo unspecified) | 0 | - | 0 | 0 | - | -
Cc1ccc(NC(=O)CN(c2ccc(Cl)cc2)S(=O)(=O)c2cc([N+](=O)[O-])ccc2Cl)c(C)c1 | 0 | 98.3 | 58.8 | 0 | 0 | 0
C/C(=N\NC(N)=S)c1ccccc1 | 0 | - | 0 | 0 | 0 | 0
